Results on 22 compounds are retold here after ChEMBL document CHEMBL1649387, “Synthesis and evaluation of quinonoid compounds against tumor cell lines” (Eur J Med Chem, 2011).

Structures are written as SMILES.

One assay has as its system PBMC. The experiment in a line: Cytotoxicity against human PBMC cells after 72 hrs by Alamar Blue assay. Format: cell-based. On the technique in general: Resazurin is reduced to fluorescent resorufin, in cell work by metabolically active cells.
Assay [1] has as its system HL-60. The assay can be described thus: Cytotoxicity against human HL60 cells after 72 hrs by MTT assay. It is filed as functional, cell-based. The settings on record: HL-60, 72 h. In general terms: Tetrazolium assays rely on reduction of a dye to a coloured formazan, in cell work by metabolically active cells.
Assay [2] deals with MDA-MB-435. The assay can be described thus: Cytotoxicity against human MDA-MB-435 cells after 72 hrs by MTT assay. Format: functional, cell-based. The settings on record: MDA-MB-435, 72 h.
For assay [3], the system named is HCT-8. The experiment in a line: Cytotoxicity against human HCT8 cells after 72 hrs by MTT assay. Format: functional, cell-based. The settings on record: HCT-8, 72 h.
For assay [4], the system named is SF-295. The assay can be described thus: Cytotoxicity against human SF295 cells after 72 hrs by MTT assay. Format: functional, cell-based. The settings on record: SF-295, 72 h.
For assay [5], the system named is HL-60. The assay can be described thus: Induction of apoptosis in human HL60 cells assessed as apoptotic nuclei at 5 uM after 24 hrs by acridine orange/ethidium bromide staining based fluorescence microscopy. Format: functional. In short, it runs like this:
(§1)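 Cells exposed 24 h, with or without 24 h pretreatment with 1-bromoheptane. Cell suspension mixed with acridine orange/ethidium bromide (each 100 in PBS) and spread on slide. 300 cells counted per point by fluorescence microscopy to give % apoptotic cells. Mean ± S.E.M. of three experiments.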

Assay [6] relates to MDA-MB-435. The experiment in a line: Induction of apoptosis in human MDA-MB-435 cells assessed as apoptotic nuclei at 5 uM after 24 hrs by acridine orange/ethidium bromide staining based fluorescence microscopy. Format: functional. In short, it runs like this:
as §1

The subject of assay [7] is HCT-8. The experiment in a line: Induction of apoptosis in human HCT8 cells assessed as apoptotic nuclei at 5 uM after 24 hrs by acridine orange/ethidium bromide staining based fluorescence microscopy. Format: functional. In short, it runs like this:
as §1

Assay [8] relates to SF-295. The experiment in a line: Induction of apoptosis in human SF295 cells assessed as apoptotic nuclei at 5 uM after 24 hrs by acridine orange/ethidium bromide staining based fluorescence microscopy. Format: functional. In short, it runs like this:
as §1

Assay [9] concerns HL-60. The experiment in a line: Induction of apoptosis in human HL60 cells assessed as apoptotic nuclei at 5 uM after 24 hrs by acridine orange/ethidium bromide staining based fluorescence microscopy in presence of 1-bromoheptane. It is filed as functional. In short, it runs like this:
as §1

In assay [10] the test system is MDA-MB-435. The assay can be described thus: Induction of apoptosis in human MDA-MB-435 cells assessed as apoptotic nuclei at 5 uM after 24 hrs by acridine orange/ethidium bromide staining based fluorescence microscopy in presence of 1-bromoheptane. It is filed as functional. In short, it runs like this: as §1
In assay [11] the test system is HCT-8. The experiment in a line: Induction of apoptosis in human HCT8 cells assessed as apoptotic nuclei at 5 uM after 24 hrs by acridine orange/ethidium bromide staining based fluorescence microscopy in presence of 1-bromoheptane. It is filed as functional. In short, it runs like this:
as §1

For assay [12], the system named is SF-295. The experiment in a line: Induction of apoptosis in human SF295 cells assessed as apoptotic nuclei at 5 uM after 24 hrs by acridine orange/ethidium bromide staining based fluorescence microscopy in presence of 1-bromoheptane. Format: functional. In short, it runs like this:
as §1

In general, IC50 refers to the concentration at which inhibition is half-maximal. The low end stands for higher potency, the high end for lower potency. On to `Cc1ccccc1-c1nc2ccc3c(c2[nH]1)C(=O)c1ccccc1C3=O`, for which the IC50 in the assay with PBMC, in the assay on HL-60 [1], in the assay on MDA-MB-435 [2], in the assay with HCT-8 [3] and in the assay on SF-295 [4] was above 14.8 µM each time. Besides, the Activity with HL-60 [5] turned out to be 11.47%; in the assay on MDA-MB-435 [6] it was 6.33%; with HCT-8 [7], 5.33%; in the assay with SF-295 [8] it was 11.85%; in the assay on HL-60 [9], 10.75%; with MDA-MB-435 [10], 10.38%. The Activity is 9.17% with HCT-8 [11] and 13.95% with SF-295 [12].
With `O=C1c2ccccc2C(=O)c2c1ccc1nc(-c3ccc(F)cc3)[nH]c21`, the half-maximal inhibitory concentration (IC50) in the assay on PBMC, with HL-60 [1], in the assay with MDA-MB-435 [2], in the assay with HCT-8 [3] and with SF-295 [4] was above 14.6 µM in each case.
On to `Cc1ccc(-c2nc3ccc4c(c3[nH]2)C(=O)c2ccccc2C4=O)cc1`, for which the half-inhibitory concentration (IC50) in the assay with PBMC, with HL-60 [1], in the assay with MDA-MB-435 [2], with HCT-8 [3] and with SF-295 [4] was above 14.8 µM throughout. Moreover, the Activity with HL-60 [5] was 5.27%; in the assay with MDA-MB-435 [6], 7.49%; in the assay on HCT-8 [7], 8.72%; in the assay with SF-295 [8] it was 5.82%; in the assay on HL-60 [9], 9.62%; in the assay on MDA-MB-435 [10], 12.27%. Also, the Activity in the assay with HCT-8 [11] was determined as 9.31%; with SF-295 [12], 4.17%.
Regarding `CC1(C)OC2=C(C(=O)C(=O)c3ccccc32)[C@H](n2cc(-c3ccc(Br)cc3)nn2)[C@H]1Br`, the 50% inhibitory concentration (IC50) with PBMC was 4.01 µM; with HL-60 [1], 1.67 µM; in the assay on MDA-MB-435 [2], 1.99 µM; in the assay on HCT-8 [3], 2.24 µM; in the assay on SF-295 [4], 2.33 µM.
In the case of `CC(C)CCC1=C(O)C(=O)c2ccccc2C1=O`, the 50% inhibitory concentration (IC50) in the assay on PBMC, with HL-60 [1], with MDA-MB-435 [2], in the assay on HCT-8 [3] and with SF-295 [4] was above 20.5 µM throughout.
For the compound `CC1(C)OC2C(=O)c3ccccc3C(=O)C2[C@@H](N=[N+]=[N-])[C@@H]1Br` (stereo partly specified), the IC50 with PBMC was found to be 11.3 µM; in the assay with HL-60 [1], 5.68 µM; in the assay with MDA-MB-435 [2], 3.97 µM; with HCT-8 [3] it was 12.4 µM; in the assay on SF-295 [4] it was 13.8 µM.
For `COc1cc(-c2nc3ccc4c(c3[nH]2)C(=O)c2ccccc2C4=O)ccc1O` the same measures were above 13.6 µM, above 13.6 µM, above 13.6 µM, above 13.6 µM and above 13.6 µM.
Turning to `CCCC1=C(O)C(=O)c2ccccc2C1=O`, the IC50 in the assay with PBMC, in the assay with HL-60 [1], in the assay with MDA-MB-435 [2] and in the assay on HCT-8 [3] was above 23.1 µM throughout.
For the compound `CC(C)CCC1=C(OC2(CCC(C)C)C(=O)C(=O)C3=C(CCCC3)C2=O)C(=O)C2=C(CCCC2)C1=O` (stereo unspecified), the IC50 in the assay with PBMC, in the assay with HL-60 [1], in the assay with MDA-MB-435 [2], with HCT-8 [3] and with SF-295 [4] was above 10.1 µM throughout. Further, the Activity in the assay on HL-60 [5] came to 10.21%; in the assay on MDA-MB-435 [6] it was 8.38%; in the assay on HCT-8 [7], 5.85%; in the assay with SF-295 [8] it was 8.33%; in the assay with HL-60 [9] it was 10.62%; in the assay on MDA-MB-435 [10] it was 13.72%. Moreover, the values for the Activity with HCT-8 [11] and in the assay on SF-295 [12] were 10.33% and 12.06%, respectively.
`CC(C)CCC1=C(OC2(CCC(C)C)C(=O)C(=O)c3ccccc3C2=O)C(=O)c2ccccc2C1=O` (stereo unspecified): the 50% inhibitory concentration (IC50) in the assay with PBMC, in the assay on HL-60 [1], with MDA-MB-435 [2], in the assay with HCT-8 [3] and in the assay on SF-295 [4] was above 10.3 µM throughout. For the same compound, the Activity stood at 8.13% in the assay with HL-60 [5]; 9.51% with MDA-MB-435 [6]; 8.71% in the assay with HCT-8 [7]; 7.94% in the assay on SF-295 [8]; 4.17% in the assay with HL-60 [9]; 7.44% with MDA-MB-435 [10]. Besides, the Activity with HCT-8 [11] is 11.46%; in the assay with SF-295 [12], 8.01%.
On to `CC(C)CC1=C(OC2(CC(C)C)C(=O)C(=O)C3=C(CCCC3)C2=O)C(=O)C2=C(CCCC2)C1=O` (stereo unspecified), for which the IC50 with PBMC, with HL-60 [1], with MDA-MB-435 [2], with HCT-8 [3] and with SF-295 [4] was above 10.7 µM each time.
Consider `CC(C)CC1=C(O)C(=O)c2ccccc2C1=O`, for which the IC50 in the assay with PBMC, with HL-60 [1], with MDA-MB-435 [2], in the assay on HCT-8 [3] and with SF-295 [4] was above 21.7 µM throughout.
Take `CC1=C(OC2(C)C(=O)c3ccccc3C2=O)C(=O)c2ccccc2C1=O`: the half-maximal inhibitory concentration (IC50) with PBMC, in the assay on HL-60 [1], with MDA-MB-435 [2], in the assay on HCT-8 [3] and with SF-295 [4] was above 14.4 µM each time.
Turning to `CC1(C)OC2=C(C(=O)C(=O)c3ccccc32)[C@H](N=[N+]=[N-])[C@H]1Br`, the 50% inhibitory concentration (IC50) in the assay on PBMC came out at 3.58 µM; in the assay with HL-60 [1], 1.43 µM; in the assay with MDA-MB-435 [2] it was 1.54 µM; in the assay with HCT-8 [3], 2.42 µM; in the assay on SF-295 [4], 1.93 µM.
For the compound `O=C1c2ccccc2C(=O)c2c1ccc1nc(-c3cccc(F)c3)[nH]c21`, the concentration for half-maximal inhibition (IC50) in the assay on PBMC, in the assay with HL-60 [1], in the assay on MDA-MB-435 [2], in the assay with HCT-8 [3] and in the assay with SF-295 [4] was above 14.6 µM in each case.
Regarding `COc1ccc(-c2cn([C@H]3C4=C(OC(C)(C)[C@@H]3Br)c3ccccc3C(=O)C4=O)nn2)cc1`, the concentration for half-maximal inhibition (IC50) with PBMC came to 2.52 µM; with HL-60 [1] it was 1.88 µM; with MDA-MB-435 [2], 1.92 µM; in the assay with HCT-8 [3], 3.21 µM; with SF-295 [4] it was 3.01 µM.
For `O=C1c2ccccc2C(=O)c2c1ccc1nc(-c3ccccc3F)[nH]c21` the same measures were above 14.6 µM, above 14.6 µM, above 14.6 µM, above 14.6 µM and above 14.6 µM.
On to `CC(C)CC1=C(O)C(=O)C2=C(CCCC2)C1=O`, for which the IC50 with PBMC, in the assay with HL-60 [1], in the assay with MDA-MB-435 [2], in the assay with HCT-8 [3] and with SF-295 [4] was above 21.4 µM throughout.
With `CCCC1=C(OC2(CCC)C(=O)C(=O)c3ccccc3C2=O)C(=O)c2ccccc2C1=O` (stereo unspecified), the half-inhibitory concentration (IC50) with PBMC, in the assay with HL-60 [1], in the assay on MDA-MB-435 [2], in the assay with HCT-8 [3] and with SF-295 [4] was above 11.6 µM each time.
On to `CC(C)CCC1=C(O)C(=O)C2=C(CCCC2)C1=O`, for which the concentration for half-maximal inhibition (IC50) with PBMC, in the assay with HL-60 [1], in the assay on MDA-MB-435 [2], in the assay with HCT-8 [3] and in the assay with SF-295 [4] was above 20.1 µM throughout.
On to `CCCC1=C(O)C(=O)C2=C(CCCC2)C1=O`, for which the half-inhibitory concentration (IC50) with PBMC is above 22.7 µM; in the assay with HL-60 [1] it was above 22.7 µM; in the assay on MDA-MB-435 [2], above 22.7 µM; in the assay with HCT-8 [3] it was 3.99 µM; in the assay with SF-295 [4], above 22.7 µM.
Turning to `CC(C)CC1=C(OC2(CC(C)C)C(=O)C(=O)c3ccccc3C2=O)C(=O)c2ccccc2C1=O` (stereo unspecified), the 50% inhibitory concentration (IC50) with PBMC, in the assay on HL-60 [1], with MDA-MB-435 [2], in the assay with HCT-8 [3] and in the assay with SF-295 [4] was above 10.9 µM throughout.
